How the values were obtained:
[1] = target: Human immunodeficiency virus type 1 reverse transcriptase (Human immunodeficiency virus 1, UniProt Q72547); experiment: Inhibition of HIV-1 recombinant reverse transcriptase after 1 hr by streptavidinalkaline phosphatase reporter system
Outline: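 Highly purified recombinant HIV-1 RT with a poly(rA)/oligo(dT)15 homopolymer template. SA-ALP was added, then PNPP (1 mg/mL, pH 9.5) for 30 min at 37 °C, stopped with NaOH. IC50 is the mean of three experiments.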

[2] = Selectivity index, ratio of CC50 for human TZM-bl cells to EC50 for wild-type HIV-1 SF33; format: toxicity, cell-based; details: read-out: Ratio CC50/EC50
Outline: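 SI is calculated as CC50 in TZM-bl cells divided by EC50 against HIV-1 SF33 infection.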

[3] = Cytotoxicity against human TZM-bl cells after 3 days by XTT assay; format: cell-based
[4] = system: Human immunodeficiency virus 1; experiment: Antiviral activity against wild-type HIV-1 SF33 infected in human TZM-bl cells after 7 days by ELISA; format: functional, organism-based; details: Human immunodeficiency virus 1, SF33, TZM-bl, 168 h
Outline: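 TZM-bl cells (4 × 10⁴/well) were infected with 200 TCID₅₀ of HIV-1 SF33 for 2 h at 37 °C. Serially diluted compounds were then added and incubation continued 7 days at 37 °C. p24 was measured by ELISA.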

| IC50 [1] [µM] | EC50 [4] [µM] | SMILES | selectivity ratio [2] | CC50 at 72 h [3] [µM] |
| --- | --- | --- | --- | --- |
| 24 |  | O=c1[nH]c(CCc2ccccc2)cc(NC2CCCC2)c1I |  |  |
| 20.3 |  | O=c1[nH]c(CCc2ccccc2)cc(Sc2ccccc2)c1I |  |  |
| 57.1 |  | O=c1[nH]c(CCc2ccccc2)cc(Sc2ccccc2)c1Br |  |  |
| 16.9 |  | Cc1ccc(Sc2cc(CCc3ccccc3)[nH]c(=O)c2Br)cc1 |  |  |
| 0.093 | 0.136 | CC(C)c1c(Sc2ccccc2)cc(CCc2ccccc2)[nH]c1=O | 998 | 136 |
| 11.3 |  | O=c1[nH]c(CCc2ccccc2)cc(Nc2ccccc2)c1Br |  |  |
| 40.3 |  | O=c1[nH]c(CCc2ccccc2)cc(NC2CCCCC2)c1Br |  |  |
| 0.42 | 2.71 | CC1CCCCC1Nc1cc(CCc2ccccc2)[nH]c(=O)c1I (stereo unspecified) | 18.5 | 50.2 |
| 12 |  | Cc1ccc(Sc2cc(CCc3ccccc3)[nH]c(=O)c2I)cc1 |  |  |
| 15.2 |  | O=c1[nH]c(CCc2ccccc2)cc(NC2CCCCC2)c1I |  |  |
| 15.2 |  | CN(C)c1c(Sc2ccccc2)cc(CCc2ccccc2)[nH]c1=O |  |  |
| 0.68 | 13.7 | CC1CCCCC1Nc1cc(CCc2ccccc2)[nH]c(=O)c1Br (stereo unspecified) | 9.6 | 131 |
| 0.29 | 0.15 | O=c1[nH]c(CCc2ccccc2)cc(Oc2ccccc2)c1I | 1200 | 181 |
| 8.14 |  | O=c1[nH]c(CCc2ccccc2)cc(Nc2ccccc2)c1I |  |  |
| 43.3 |  | O=c1[nH]c(CCc2ccccc2)cc(NC2CCCC2)c1Br |  |  |
| 0.089 | 0.0563 | CC(C)c1c(Oc2ccccc2)cc(CCc2ccccc2)[nH]c1=O | 3470 | 195 |
